Active and inactive are the calls of the source.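 The calls were made as follows, unless noted: active = signal rise over 3 SD above mean of control wells given weak agonist, in both repeats and first screen; inactive = the rest.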

The record followed here is PubChem BioAssay.

Test system in one assay: not listed separately
Put plainly: serotonin-gated TRPC4 signal block – cell-based, second counter screen, HEK293 TRPC4/5HT1a, Fluo-4, counter-screen for TRPC4 inhibitor project, confirmation (AID 434978;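 active = primary screen active whose calcium signal fell more than 3 SD beyond the full-serotonin control mean in both duplicate plates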;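 as to outcome: serotonin given first at submaximal then at maximal dose after compound preincubation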). The following applies: Fluo-4 calcium flux, at 10 µM, serotonin added to trigger calcium flux; hits give high values. The method, boiled down:
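Times: 110 s each for compound, submaximal and ECmax serotonin; Assay system: TRPC4/5HT1a HEK293 cells; Also added: serotonin, a submaximal addition followed by a maximal (ECmax) addition; Replicates: each compound tested on duplicate plates; Measured by: Fluo-4 calcium fluorescence.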
On to `CCCN(CCC)CCCNC(=O)c1cc2c(=O)n(C)c3ccccc3c2n1C`, for which the outcome was inactive.

`COc1ccc(CNCC(O)(c2ccccc2)c2ccccc2)cc1OC`: the outcome was inactive.

For the compound `CCOc1cc2[nH]c(=S)n(C3CC3)c(=O)c2cc1OCC`, the outcome was inactive.

For `CCOC(=O)c1c(C(F)(F)C(F)(F)C(F)(F)C(F)(F)F)n[nH]c1C`, the result was inactive.

Regarding `Cn1c(=O)cc(OCCCC(=O)NCCCN2CCN(Cc3ccccc3)CC2)c2ccccc21`, the outcome was inactive.

Regarding `CC(=O)C1=C(O)C(=O)N(Cc2ccco2)C1c1ccc2c(c1)OCO2` (stereo unspecified), the result was inactive.

As to `CCc1cc2c(SCC(=O)N(C)C3CCS(=O)(=O)C3)ncnc2s1` (stereo unspecified), the result was inactive.

Consider `OC(CNCC1CCCO1)Cn1c2ccc(Br)cc2c2cc(Br)ccc21` (stereo unspecified), for which the result was inactive.

On to `CCN1CCN(c2ccc(S(=O)(=O)N3CCCCC3)cc2NC(=O)c2cccc(F)c2)CC1`, for which the outcome was inactive.

For `COC(=O)/C=C1\SC(=NC(=O)c2cccc(Cl)c2)NC1=O`, the outcome was inactive.

For `CCCc1ccc(OCc2ccc(C(=O)N3CCCC3)o2)cc1`, the result was inactive.

With `Cc1ccc(-c2csc3ncnc(NCCN4CCOCC4)c23)cc1`, the inhibition is 32.6% (active).

For the compound `Cn1c(=O)n(CCCO)c(=O)c2c1nc1n2CCCN1Cc1ccccc1`, the inhibition was 28.4% (active).

Regarding `O=C(NC1CC1)c1ccc2c(c1)N(Cc1ccc(Cl)cc1)CCS2`, the result was inactive.

On to `O=C(COc1ccccc1-c1ccccc1)NCc1ccco1`, for which the outcome was inactive.

`CCOc1ccc2nc(NCCNC(=O)C3CC3)c(C)cc2c1`: the outcome was inactive.

For the next assay, the system named is TRPC4 (mouse), co-expressed with 5HT1a in HEK293. Put plainly: enhancement of serotonin-evoked TRPC4 response – cell-based, second counter screen, HEK293 TRPC4/5HT1a, Fluo-4, counter-screen for TRPC4 potentiator project, confirmation (AID 434979). To be noted: Fluo-4 calcium flux, at 10 µM, serotonin added at its EC20 dose; hits give high values.
Consider `Cc1cc(N2CCCCC2)nc(NCc2ccccc2)n1`, for which the outcome was inactive.

`COCCNC(=O)/C(C#N)=C/c1cc(C(C)C)c(OC)cc1C`: the potentiation was 20.4% (active).

Regarding `CCN1CCN(c2ccc(S(=O)(=O)N3CCCCC3)cc2NC(=O)COc2cc(C)ccc2Cl)CC1`, the potentiation is 17.8% (active).

`FC(F)(F)COc1nc(N2CCCCC2)nc(N2CCNCC2)n1`: the result was inactive.

`CCSc1nnc([C@H](Cc2c[nH]c3ccccc23)NC(=O)OC(C)(C)C)o1`: the potentiation is 13.1% (active).

For `COc1ccc(/C=C(\C#N)C(=O)N2CCOCC2)cc1Br`, the potentiation is 20.4% (active).

On to `N#Cc1ccc(OCC(O)CN2CCN(c3ncc(C(F)(F)F)cc3Cl)CC2)cc1` (stereo unspecified), for which the potentiation was 12.6% (active).

In the case of `CCCC1=C(C(=O)OCC)C(c2cc(Cl)cc(OC)c2OCC(=O)OCC)NC(=O)N1` (stereo unspecified), the potentiation was 5.72% (active).

In the case of `CCCCCc1ccc(OCCCC[n+]2ccccc2)c(CCCCC)c1`, the outcome was inactive.

For `CC(C)(C)c1ccccc1OCCCCCn1ccnc1`, the outcome was inactive.

As to `CCOC(=O)COc1cc(-n2c(=S)[nH]c3ccccc3c2=O)c(Cl)cc1Cl`, the result was inactive.

Regarding `CCCCc1nc(N2CCOCC2)c(C#N)c2c1CCCC2`, the outcome was inactive.

For the compound `CCN1CCN(c2ccc(NC(=O)CCc3c(C)nc4c(-c5ccc(F)cc5)c(C)nn4c3C)cc2)CC1`, the result was inactive.

Turning to `CCOc1cc(/C=C(\C#N)C(=O)Nc2cccc(C(=O)O)c2)cc(Br)c1OC(=O)c1ccc(OC)cc1`, the potentiation was 16.7% (active).

Consider `COc1ccc(Cl)c2sc(N(CCN(C)C)C(=O)c3ccc4c(c3)OCCO4)nc12`, for which the result was inactive.

For the compound `CCCCN1C(=O)C(=O)N(CC(=O)Nc2cc(OCC)c(N3CCOCC3)cc2OCC)C1=O`, the outcome was inactive.

Regarding `CN(C)CCOc1ccc2ccccc2c1`, the potentiation was 19.8% (active).

As to `CCCn1c(NCc2cc(OC)ccc2OC)nc2ccccc21`, the outcome was inactive.

As for `COC(=O)c1ccc(NC(=O)CCN2CCN(Cc3ccccc3)CC2)cc1`, the potentiation is 12.9% (active).

`Cn1c(=O)c2c(nc(SCCN3CCCCC3)n2Cc2ccccc2)n(C)c1=O`: the potentiation was 50.5% (active).

As to `O=C(NCc1ccccc1Cl)/C(=C\c1cccnc1)NC(=O)c1ccccc1`, the outcome was inactive.

As to `COC(=O)[C@@]12CCCN1[C@H](c1ccc(-c3ccc(OC)cc3)cc1)[C@@H]1C(=O)N(C)C(=O)[C@@H]12`, the potentiation is 111% (active).

Take `COc1ccc(-c2cc(C(F)(F)F)nc(N3CCN(C)CC3)n2)cc1`: the potentiation was 14.5% (active).

In the case of `CCOc1ccc(NS(=O)(=O)c2ccc(NC(=S)NC(=O)CC(C)C)cc2)cc1`, the potentiation is 6.51% (active).

For the compound `CCCN(CCC)CCCNC(=O)c1cc2c(=O)n(C)c3ccccc3c2n1C`, the potentiation was 23.1% (active).

For `COc1ccc(CNCC(O)(c2ccccc2)c2ccccc2)cc1OC`, the result was inactive.

On to `CCOc1cc2[nH]c(=S)n(C3CC3)c(=O)c2cc1OCC`, for which the outcome was inactive.

Take `CCOC(=O)c1c(C(F)(F)C(F)(F)C(F)(F)C(F)(F)F)n[nH]c1C`: the outcome was inactive.

Take `Cn1c(=O)cc(OCCCC(=O)NCCCN2CCN(Cc3ccccc3)CC2)c2ccccc21`: the potentiation was 21% (active).

`CC(=O)C1=C(O)C(=O)N(Cc2ccco2)C1c1ccc2c(c1)OCO2` (stereo unspecified): the outcome was inactive.
